pIC50: −log10 of the molar value. The source made the active and inactive calls. No cut-off for these calls is given here.
Legend:
HOP-62 [1] = test: Growth inhibition of human HOP62 cells after 24 hrs by SRB assay; assay type: functional; details: HOP-62, 24 h
NCI-H460 [2] = test: Growth inhibition of human NCI-H460 cells after 24 hrs by SRB assay; assay type: functional; details: NCI-H460, 24 h; for CC50: read-out: LC50 (the source's name)
NCI-H23 [3] = test: Growth inhibition of human NCI-H23 cells after 24 hrs by SRB assay; assay type: functional; details: NCI-H23, 24 h; for CC50: read-out: LC50 (the source's name)
NCI-H460 [4] = test: Antiproliferative activity against human NCI-H460 cells using 10% 2-HPbetaCD compound formulation after 72 hrs by MTT assay; assay type: functional, cell-based; details: NCI-H460, 72 h
Method in brief: (§1)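 MTT anti-proliferation on NSCLC lines. Compounds dissolved in DMSO, diluted with water to 1% DMSO, then into growth medium (max 0.032% DMSO on cells); or dissolved in 10% (w/v) 2-HPβCD in water, then diluted (max 0.008% w/w 2-HPβCD in wells; vehicle controls at 0.008%). IC50 = concentration giving 50% loss of viability versus control cells. Cisplatin dissolved in water with stirring.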

HOP-92 [5] = test: Growth inhibition of human HOP92 cells after 24 hrs by SRB assay; assay type: functional; details: HOP-92, 24 h; for CC50: read-out: LC50 (the source's name)
NCI-H226 [6] = test: Growth inhibition of human NCI-H226 cells after 24 hrs by SRB assay; assay type: functional; details: NCI-H226, 24 h
NCI-H1975 [7] = test: Antiproliferative activity against human NCI-H1975 cells using 1% DMSO/water compound formulation after 72 hrs by MTT assay; assay type: functional, cell-based; details: NCI-H1975, 72 h; method in brief: as §1
NCI-H460 [8] = test: Antiproliferative activity against human NCI-H460 cells using 1% DMSO/water compound formulation after 72 hrs by MTT assay; assay type: functional, cell-based; details: NCI-H460, 72 h; method in brief: as §1
NCI-H522 = test: Growth inhibition of human NCI-H522 cells after 24 hrs by SRB assay; assay type: functional; details: NCI-H522, 24 h; for CC50: read-out: LC50 (the source's name)
NCI-H460 [9] = test: Growth inhibition of human NCI-H460 cells assessed as cell growth at 10 uM after 24 hrs by SRB assay relative to control; assay type: functional; details: NCI-H460, 24 h, read-out: Activity
Method in brief: (§2)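 NCI DTP one-dose screen: cells plated at density set by doubling rate, incubated overnight, then exposed to compound at 10 μM for 24 hours. Growth percentage from protein density at end versus start of experiment, relative to initial cell number.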

A549 [10] = test: Antiproliferative activity against human A549 cells using 10% 2-HPbetaCD compound formulation after 72 hrs by MTT assay; assay type: functional, cell-based; details: A549, 72 h; method in brief: as §1
[11] = Solubility of the compound in 10% 2-HPbetaCD/water solution; assay type: physicochemical; details: buffer
A549 [12] = test: Growth inhibition of human A549 cells assessed as cell growth at 10 uM after 24 hrs by SRB assay relative to control; assay type: functional; details: A549, 24 h, read-out: Activity; method in brief: as §2
EKVX [13] = test: Growth inhibition of human EKVX cells assessed as cell growth at 10 uM after 24 hrs by SRB assay relative to control; assay type: functional; details: read-out: Activity; method in brief: as §2
HCC827 [14] = test: Antiproliferative activity against human HCC827 cells using 10% 2-HPbetaCD compound formulation after 72 hrs by MTT assay; assay type: functional, cell-based; details: HCC827, 72 h; method in brief: as §1
NCI-H322M [15] = test: Growth inhibition of human NCI-H322M cells assessed as cell growth at 10 uM after 24 hrs by SRB assay relative to control; assay type: functional; details: read-out: Activity; method in brief: as §2
A549 [16] = test: Antiproliferative activity against human A549 cells using 1% DMSO/water compound formulation after 72 hrs by MTT assay; assay type: functional, cell-based; details: A549, 72 h; method in brief: as §1
NCI-H226 [17] = test: Growth inhibition of human NCI-H226 cells assessed as cell growth at 10 uM after 24 hrs by SRB assay relative to control; assay type: functional; details: NCI-H226, 24 h, read-out: Activity; method in brief: as §2
HCC827 [18] = test: Antiproliferative activity against human HCC827 cells using 1% DMSO/water compound formulation after 72 hrs by MTT assay; assay type: functional, cell-based; details: HCC827, 72 h; method in brief: as §1
EKVX [19] = test: Growth inhibition of human EKVX cells after 24 hrs by SRB assay; assay type: functional
A549 [20] = test: Growth inhibition of human A549 cells after 24 hrs by SRB assay; assay type: functional; details: A549, 24 h; for CC50: read-out: LC50 (the source's name)
NCI-H1975 [21] = test: Antiproliferative activity against human NCI-H1975 cells using 10% 2-HPbetaCD compound formulation after 72 hrs by MTT assay; assay type: functional, cell-based; details: NCI-H1975, 72 h; method in brief: as §1
NCI-H322M [22] = test: Growth inhibition of human NCI-H322M cells after 24 hrs by SRB assay; assay type: functional
HOP-92 [23] = test: Growth inhibition of human HOP92 cells assessed as cell growth at 10 uM after 24 hrs by SRB assay relative to control; assay type: functional; details: HOP-92, 24 h, read-out: Activity; method in brief: as §2
[24] = Aqueous solubility of the compound in water; assay type: physicochemical; details: buffer
HOP-62 [25] = test: Growth inhibition of human HOP62 cells assessed as cell growth at 10 uM after 24 hrs by SRB assay relative to control; assay type: functional; details: HOP-62, 24 h, read-out: Activity; method in brief: as §2
[26] = Solubility of the compound in 1% DMSO/water solution; assay type: physicochemical; details: buffer
NCI-H23 [27] = test: Growth inhibition of human NCI-H23 cells assessed as cell growth at 10 uM after 24 hrs by SRB assay relative to control; assay type: functional; details: NCI-H23, 24 h, read-out: Activity; method in brief: as §2
NCI-H460 [28] = test: Induction of apoptosis in human NCI-H460 cells assessed as cell detachment up to 1 hr by Annexin V-FITC/propidium iodide staining based fluorescence microscopic method; assay type: functional
NCI-H460 [29] = test: Induction of apoptosis in human NCI-H460 cells assessed as cell rounding up to 1 hr by Annexin V-FITC/propidium iodide staining based fluorescence microscopic method; assay type: functional
NCI-H460 [30] = test: Induction of apoptosis in human NCI-H460 cells assessed as cell shrinkage up to 1 hr by Annexin V-FITC/propidium iodide staining based fluorescence microscopic method; assay type: functional

`CCCc1n(Cc2ccc3ccccc3c2)cc[n+]1Cc1ccc2ccccc2c1.[Br-]` showed a GI50 (HOP-62 [1]) of 1.26 µM, an LC50 (HOP-62 [1]) of 6.19 µM and a TGI (HOP-62 [1]) of 2.8 µM. For the same compound, the GI50 (NCI-H460 [2]) was 1.22 µM, the TGI (NCI-H460 [2]) was 3.01 µM and the CC50 (NCI-H460 [2]) was 7.44 µM. For the same compound, the GI50 (NCI-H23 [3]) was 0.521 µM, the TGI (NCI-H23 [3]) was 2.51 µM and the CC50 (NCI-H23 [3]) was 9.77 µM. It also gave a pIC50 (NCI-H460 [4]) of 5.67, a GI50 (HOP-92 [5]) of 0.863 µM and a TGI (HOP-92 [5]) of 2.66 µM. The CC50 (HOP-92 [5]) was 7.58 µM, the GI50 (NCI-H226 [6]) was 1.31 µM and the LC50 (NCI-H226 [6]) was over 100 µM. It also gave a TGI (NCI-H226 [6]) of 3.92 µM, a pIC50 (NCI-H1975 [7]) of 6.07 and a pIC50 (NCI-H460 [8]) of 5.72. The GI50 (NCI-H522) was 0.378 µM, the TGI (NCI-H522) was 1.68 µM and the CC50 (NCI-H522) was 4.92 µM. For the same compound, the growth at 10 µM (NCI-H460 [9]) was 3.26%, the pIC50 (A549 [10]) was 5.55 and the solubility [11] was over 4400 µg/mL. It also gave a growth at 10 µM (A549 [12]) of 31.6%, a growth at 10 µM (EKVX [13]) of 21.1% and a pIC50 (HCC827 [14]) of 5.90. The growth at 10 µM (NCI-H322M [15]) was 23.2%, the pIC50 (A549 [16]) was 5.53 and the growth at 10 µM (NCI-H226 [17]) was 0.23%. For the same compound, the pIC50 (HCC827 [18]) was 5.84, the GI50 (EKVX [19]) was 1.71 µM and the LC50 (EKVX [19]) was 60.5 µM. It also gave a TGI (EKVX [19]) of 11.4 µM, a GI50 (A549 [20]) of 2.67 µM and a TGI (A549 [20]) of 12.1 µM. The CC50 (A549 [20]) was 60.3 µM, the pIC50 (NCI-H1975 [21]) was 6.20 and the GI50 (NCI-H322M [22]) was 1.96 µM. For the same compound, the LC50 (lethal concentration 50%) (NCI-H322M [22]) was 23.8 µM, the TGI (NCI-H322M [22]) was 6 µM and the growth at 10 µM (HOP-92 [23]) was -38.3%. For the same compound, the solubility [24] was under 500 µg/mL, the growth at 10 µM (HOP-62 [25]) was 5.82% and the solubility [26] was “Soluble”. For the same compound, the growth at 10 µM (NCI-H23 [27]) was -28.2%.
With `Cc1n(Cc2ccc3ccccc3c2)cc[n+]1Cc1ccc2ccccc2c1.[Br-]` the GI50 (HOP-62 [1]) was 1.6 µM, the LC50 (HOP-62 [1]) was 45.3 µM and the TGI (HOP-62 [1]) was 8.35 µM. The GI50 (NCI-H460 [2]) was 1.59 µM, the TGI (NCI-H460 [2]) was 10.7 µM and the CC50 (NCI-H460 [2]) was 44 µM. The GI50 (NCI-H23 [3]) was 0.717 µM, the TGI (NCI-H23 [3]) was 2.93 µM and the CC50 (NCI-H23 [3]) was 10.4 µM. The pIC50 (NCI-H460 [4]) was 5.57, the GI50 (HOP-92 [5]) was 0.673 µM and the TGI (HOP-92 [5]) was 3.64 µM. It also gave a CC50 (HOP-92 [5]) of 26.4 µM, a GI50 (NCI-H226 [6]) of 1.85 µM and an LC50 (NCI-H226 [6]) of 64.1 µM. The TGI (NCI-H226 [6]) was 10.4 µM, the pIC50 (NCI-H1975 [7]) was 6.08 and the pIC50 (NCI-H460 [8]) was 5.60. For the same compound, the GI50 (NCI-H522) was 0.256 µM, the TGI (NCI-H522) was 1.81 µM and the CC50 (NCI-H522) was 6.72 µM. For the same compound, the growth at 10 µM (NCI-H460 [9]) was 9.12%, the pIC50 (A549 [10]) was 5.46 and the solubility [11] was over 4400 µg/mL. It also gave a growth at 10 µM (A549 [12]) of 42.3%, a growth at 10 µM (EKVX [13]) of 47% and a pIC50 (HCC827 [14]) of 5.70. For the same compound, the growth at 10 µM (NCI-H322M [15]) was 48.9%, the pIC50 (A549 [16]) was 5.47 and the growth at 10 µM (NCI-H226 [17]) was 19%. The pIC50 (HCC827 [18]) was 5.63, the GI50 (EKVX [19]) was 2.32 µM and the LC50 (EKVX [19]) was 52.4 µM. For the same compound, the TGI (EKVX [19]) was 17.1 µM, the GI50 (A549 [20]) was 3.81 µM and the TGI (A549 [20]) was 21.3 µM. The CC50 (A549 [20]) was 66.1 µM, the pIC50 (NCI-H1975 [21]) was 6.12 and the GI50 (NCI-H322M [22]) was 2.46 µM. It also gave an LC50 (lethal concentration 50%) (NCI-H322M [22]) of 32.9 µM, a TGI (NCI-H322M [22]) of 10.4 µM and a growth at 10 µM (HOP-92 [23]) of -20.3%. The solubility [24] was under 500 µg/mL, the growth at 10 µM (HOP-62 [25]) was 18% and the solubility [26] was “Soluble”. The growth at 10 µM (NCI-H23 [27]) was 5.53%.
Work on `Clc1c(Cl)[n+](Cc2ccc3ccccc3c2)cn1Cc1ccc2ccccc2c1` yielded a pIC50 (NCI-H1975 [7]) of 5.30, a pIC50 (NCI-H460 [8]) of 5.30 and a pIC50 (A549 [16]) of 5.05. The pIC50 (HCC827 [18]) was 5.22, the Activity (NCI-H460 [28]) was “Active” and the Activity (NCI-H460 [29]) was “Active”. For the same compound, the Activity (NCI-H460 [30]) was “Active”.
